Screening data: PubChem, several laboratories
Arrestin-AP2 inh = human beta-arrestin and AP2 interaction inhibition; inhibition, % at 10 µM; FITC-arrestin peptide / GST-AP2 beads, flow cytometry; AP2 beta2 appendage carries R879A mutation; 0.31% of 340,000 active; AID 504490;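 active means inhibition above a set limit, near 3 SD of compounds lacking own fluorescence, cut at about 54% in these data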
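System: GST-AP2 R879A glutathione beads. Medium: PBS with 0.05% Tween 20 and 0.1% BSA. Also added: FITC-arrestin peptide, 50 nM. Incubation: 12 min plus 1 h, RT. Measured by: high-throughput flow cytometry of beads, ex 488, em 535 nm. Evaluation: percent drop in bead-associated FITC signal.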
procasp7 counter = activates human procaspase-7, counter-screen for procaspase-3 activators. recombinant procaspase-7, Ac-DEVD-pNA absorbance 405 nm; D23A/D198A/D206A triple mutant, cannot self-cleave; scale: DMSO 0, 5 µM enzyme 100. activation, % at 8.5 µM. 0.093% of 330,000 active. AID 463210;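 active means percent activation above the screen-wide mean plus 3 SD, cut at about 25% in these data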
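signal = Epi-absorbance of released pNA at 405 nm, two timepoints | assay system = Uncleavable procaspase-7 mutant enzyme | reagent = Ac-DEVD-pNA substrate, 400 µM as added | times = 1 h enzyme–compound preincubation and 2 h substrate reaction, both 25 °C | benchmarks = low DMSO alone, high DMSO plus 5 µM PC-7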
HGIII-sPLA2 inh = Blocks human group III sPLA2 activity; Q9NZ20; QFRET BODIPY PC-A2 liposome hydrolysis, fluorescence; inhibition, % at 12.2 µM; 0.56% of 370,000 active;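 active means inhibition above mean plus 3 SD of compounds lying within the high and low control bounds, cut at about 19% in these data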
Target sequence (Q9NZ20 whole entry, looked up): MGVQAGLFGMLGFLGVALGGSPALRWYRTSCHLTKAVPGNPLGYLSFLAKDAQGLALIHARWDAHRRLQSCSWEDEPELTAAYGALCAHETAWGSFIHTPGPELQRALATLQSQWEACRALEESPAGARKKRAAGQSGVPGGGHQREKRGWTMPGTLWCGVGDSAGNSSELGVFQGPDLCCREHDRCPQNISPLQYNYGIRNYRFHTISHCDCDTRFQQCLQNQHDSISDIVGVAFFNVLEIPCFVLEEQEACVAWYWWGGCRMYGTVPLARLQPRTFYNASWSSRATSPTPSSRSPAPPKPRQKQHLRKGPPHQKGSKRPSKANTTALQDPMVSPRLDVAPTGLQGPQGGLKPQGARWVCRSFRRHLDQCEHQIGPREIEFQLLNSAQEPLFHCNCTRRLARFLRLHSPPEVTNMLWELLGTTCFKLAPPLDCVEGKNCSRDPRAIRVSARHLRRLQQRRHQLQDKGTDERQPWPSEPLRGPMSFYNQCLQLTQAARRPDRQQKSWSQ
PLC-gamma1 inh = PLC-gamma1 (human) inhibition, primary screen | purified PLC-gamma1, fluorogenic substrate, fluorescence | inhibition, % at 12.2 µM | 0.84% of 370,000 active | P19174; in the data active means inhibition above about 9.5%
PLC-beta3 inh = blocks human PLC-beta3 enzyme activity; Q01970; Purified PLC-beta3, fluorogenic substrate, fluorescence; inhibition, % at 12.2 µM; 0.18% of 370,000 active; AID 720704
proCasp3 act = activates human procaspase-3. P42574. recombinant procaspase-3 D3A, Ac-DEVD-pNA absorbance 405 nm. AID 463141. activation, % at 8.5 µM. 0.11% of 330,000 active;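 active means activation above the mean of all tested compounds plus 3 SD, cut at about 21% in these data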
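System: Procaspase-3 D3A mutant. Medium: Zinc-free 300 mM NaCl, 50 mM HEPES, 0.01% Triton X-100. Schedule: 1 h preincubation plus 2 h reaction at 25 °C. Measured by: 405 nm absorbance of p-nitroaniline, reads at 0 and 120 min. Read-out: percent activation relative to control range.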
PLCg1 ctr = PLC-gamma1 inhibition, counter-screen for PLC-beta3 hits. shares compounds with PLC-gamma1 inh. purified PLC-gamma1, fluorogenic substrate, fluorescence. inhibition, % at 12.3 µM. 3.1% of 3,300 active; in the data active means inhibition above about 9.5%
PLCbeta3 conf = human PLC-beta3 inhibition, confirmation; shares compounds with PLC-gamma1 inh; purified PLC-beta3, fluorogenic substrate fluorescence; inhibition, % at 12.3 µM; 1% of 3,300 active
Numbers stand for hits; n = inactive; x = not tested or not shown; ! = not active in a repeat. Only some compounds are listed: those with a hit (about 1.9% of all), similar ones and a draw of the others. Unless noted, no stated cut-off is given here; in the data, active means inhibition above about 11%; inactive means the rest.

SMILES	Arrestin-AP2 inh	procasp7 counter	HGIII-sPLA2 inh	PLC-gamma1 inh	PLC-beta3 inh	proCasp3 act	PLCg1 ctr	PLCbeta3 conf
CC1=C(c2ccccc2)C(O)(c2ccccc2)C(C)C1=O (stereo not drawn)	n	x	n	14	n	x	n	n
Cc1cc(C)c(NC(=O)Nc2ccccc2)c(Cl)c1	n	n	n	n	13	n	n	n
CCOC(=O)C(C)C1(O)c2ccccc2-c2ncccc21 (stereo not drawn)	n	n	n	12	n	n	n	n
O=C(CSc1nnnn1C1CCCCC1)N1CCN(C(=O)c2ccco2)CC1	n	n	n	12	n	n	n	n
CCCC(C)C(=O)Nc1cccc(NC(C)=O)c1 (stereo not drawn)	n	n	n	12	n	n	n	n
COc1ccc(OCC(=O)NC2CCCCCCC2)cc1	n	n	n	11	n	n	n	n
NNC(=O)C1=NOC2COC3(CCN(c4ncccn4)CC3)OCC12 (stereo not drawn)	n	n	n	n	n	n	x	x
COC(=O)[C@@]12C[C@@H](CC(=O)NCC3CCCCC3)C(=O)N(Cc3ccc4c(c3)OCO4)C1=CCC(C)(C)C2	x	x	n	n	n	x	x	x
Cc1ccc(S(=O)(=O)NC2=C(N3CCN(c4ccccc4F)CC3)C(=O)c3ccccc3C2=O)cc1	n	n	n	15!	n	n	9.8	n
C[C@H]1[C@@H](OC(=O)NCc2ccco2)CC[C@@]23CCCN2C(=O)CCC[C@@H]13	x	x	n	n	n	x	x	x
CCCCNC(=O)c1nc(-c2cc3ccccc3[nH]2)oc1-c1ccccc1	x	x	n	n	n	x	x	x
O=C(NCc1ccccc1)C(c1ccccc1)N(C(=O)c1csnn1)C1CCCC1 (stereo not drawn)	n	n	n	n	n	n	x	x
COc1cccc(C(=O)N/N=C/c2ccc(OC3CSC3)cc2)c1	n	n	n	10	n	n	n	n
Cc1ccccc1NC(=O)C1CCCN1S(=O)(=O)c1ccccc1C(F)(F)F (stereo not drawn)	n	n	n	n	n	n	x	x
O=C(Nc1ccccc1)Nc1ccc(F)c([N+](=O)[O-])c1	n	n	n	n	n	n	x	x
COC(=O)c1ccc(NC(=O)CN(C)S(=O)(=O)c2ccc(OC)c(C)c2)cc1	n	n	n	9.6	n	n	n	n
Cc1ccc2cc(F)ccc2n1	x	x	n	n	n	x	x	x
O=C(Nc1ccc(F)cc1)Nc1ccccc1F	n	n	n	n	n	n	x	x
CC(NCc1ccc(OCc2ccc(Cl)cc2)cc1)C(O)c1ccccc1 (stereo not drawn)	n	n	n	19	n	n	n	n
Nc1ccc2c(c1)C(=O)C(=O)c1ccccc1-2	n	n	n	53.4	n	n	50.8	n
Cc1cc(-c2nc(C)c(C(=O)NNS(=O)(=O)c3cccc(C(F)(F)F)c3)s2)no1	n	n	n	10.5	n	n	n	n
COc1ccc(C(=O)NN=C(Cc2ccccc2)Cc2ccccc2)cc1OC	n	n	n	11.1	n	n	n	n
Cc1[nH]nc(Nc2ccc(C(C)C)cc2)c1[N+](=O)[O-]	n	n	n	10.6	n	n	n	n
CCNc1nc(Oc2ccc(=O)n(-c3ccccc3)n2)nc(N2CCOCC2)n1	n	n	n	n	n	n	x	x
Cc1cccc(/C=N/NC(=O)Cc2ccc(Cl)cc2)c1O	n	n	n	n	n	n	x	x
SMILES	Arrestin-AP2 inh	procasp7 counter	HGIII-sPLA2 inh	PLC-gamma1 inh	PLC-beta3 inh	proCasp3 act	PLCg1 ctr	PLCbeta3 conf
CC(=O)Nc1nnc(CCS(=O)(=O)c2ccc(C)c(C)c2)s1	n	n	n	14	n	n	n	n
O=C(CSc1ncnc2scc(-c3ccc(Cl)cc3)c12)Nc1ccccc1-c1ccccc1	x	x	n	n	n	x	x	x
O=C1NC(c2ccccc2)=NC1(NS(=O)(=O)c1ccc(Cl)cc1)C(F)(F)F (stereo not drawn)	n	n	n	n	n	n	x	x
CCC(=O)Nc1cc(C(=O)OCC(=O)c2ccccc2Cl)ccc1C	n	n	n	13	n	n	n	n
NC(=O)C1CCCN(Cc2c(C(=O)N3CCc4ccccc4C3)nc3ccc(Cl)cn23)C1 (stereo not drawn)	n	n	n	n	n	n	x	x
O=C(NCCc1c[nH]c2ccccc12)OCc1cn(Cc2cc(F)cc(F)c2)nn1	x	x	n	n	n	x	x	x
CCN(CC)C(=O)C1=C(C)N(Cc2ccc(C(C)(C)C)cc2)C(=O)C(CC(=O)NC2CCCC2)C1 (stereo not drawn)	x	x	n	11	n	x	n	n
O=C(CN1CCCN(S(=O)(=O)c2ccc(Br)s2)CC1)Nc1ccc(Cl)cc1	n	n	n	n	n	n	x	x
CC(C)Oc1ccc(N2CC(C(=O)Nc3ccc(N4CCOCC4)cc3)CC2=O)cc1 (stereo not drawn)	n	n	n	12	12	n	n	n
CC(=O)N1CCCN(S(=O)(=O)c2ccc3c(c2)n(C)c(=O)c(=O)n3C)CC1	x	x	n	n	n	x	x	x
COc1ccc(CN(C)Cc2ccccc2)c(OC)c1OC	n	n	n	11	n	n	n	n
O=C(CCc1ccccc1)N[C@H]1[C@@H](O)CCC[C@]12C(=O)N(Cc1ccccc1)c1ccccc12	x	x	n	n	n	x	x	x
COc1cccc(C(C[N+](=O)[O-])c2c(C)[nH]n(-c3ccccc3)c2=O)c1 (stereo not drawn)	n	n	n	n	n	n	x	x
CC(=O)N1CCCN(S(=O)(=O)c2ccc3c(c2)oc(=O)n3C)CC1	x	x	n	n	n	x	x	x
CS(=O)(=O)N(CCc1ccccc1)CC(=O)N1CCCCCC1	x	x	n	n	12.6	x	n	n
C=CC[C@@H](CC(=O)NCCO)C(=O)N[C@@H](COC(=O)[C@@H](CC=C)CC(=O)OC(C)(C)C)Cc1ccccc1	n	n	n	10.0	n	n	n	n
CCN(CC(=O)Nc1ccccc1C(F)(F)F)C(=O)c1oc2c(Cl)cccc2c1C	n	n	n	13	n	n	n	n
O=C(N[C@@H](Cc1ccccc1)c1nc2ccccc2[nH]1)c1ccc([N+](=O)[O-])cc1	x	x	n	n	n	x	x	x
Cc1nn(CCOc2ccccc2)c(=O)n1-c1ccc(F)cc1	n	n	n	10.5	n	n	n	n
COc1cc(C(=O)OCC(=O)Nc2cc(S(=O)(=O)N3CCOCC3)ccc2C)ccc1OCC(C)C	n	n	n	n	n	n	x	x
